Reference: PMC2735267 (Neuropharmacology, 2009)
Read-outs that look alike come from different tables or passages of the source. Marks after values point to notes of the source that are not given here.

Tests used:
α7-nAChR = α7-nAChR (Mus musculus, UniProt P49582); experiment: biochemical; format: binding, C57BL/6J mice; details: read-out: [125I]α-bungarotoxin (WT) Ki; […]; 0.5 nM ligand; one-site model
β2*-nAChR = β2*-nAChR (Mus musculus, UniProt O70174+Q9ERK7); experiment: biochemical; format: binding, C57BL/6J mice; details: read-out: [125I]epibatidine (β4 -/-) Ki; inferior colliculi, β4-/- mice; 200 pM ligand
Sequence of β2*-nAChR (O70174 31-629): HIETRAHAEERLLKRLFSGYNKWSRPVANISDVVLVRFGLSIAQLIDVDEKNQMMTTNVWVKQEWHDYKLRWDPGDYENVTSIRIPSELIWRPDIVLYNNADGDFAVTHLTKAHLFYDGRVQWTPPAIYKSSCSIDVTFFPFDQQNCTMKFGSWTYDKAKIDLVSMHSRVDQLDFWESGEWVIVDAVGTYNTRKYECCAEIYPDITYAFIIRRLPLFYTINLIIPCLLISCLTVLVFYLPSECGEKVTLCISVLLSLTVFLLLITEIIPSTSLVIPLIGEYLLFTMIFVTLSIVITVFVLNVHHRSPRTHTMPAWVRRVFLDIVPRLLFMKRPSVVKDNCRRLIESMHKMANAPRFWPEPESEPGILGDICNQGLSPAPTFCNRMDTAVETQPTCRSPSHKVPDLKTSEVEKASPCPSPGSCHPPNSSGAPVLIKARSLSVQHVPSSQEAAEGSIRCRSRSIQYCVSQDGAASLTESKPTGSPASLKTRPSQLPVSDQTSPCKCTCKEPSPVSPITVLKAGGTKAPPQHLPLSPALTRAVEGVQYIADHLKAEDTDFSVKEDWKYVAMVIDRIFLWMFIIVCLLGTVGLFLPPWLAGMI
Sequence of β2*-nAChR (Q9ERK7 26-501): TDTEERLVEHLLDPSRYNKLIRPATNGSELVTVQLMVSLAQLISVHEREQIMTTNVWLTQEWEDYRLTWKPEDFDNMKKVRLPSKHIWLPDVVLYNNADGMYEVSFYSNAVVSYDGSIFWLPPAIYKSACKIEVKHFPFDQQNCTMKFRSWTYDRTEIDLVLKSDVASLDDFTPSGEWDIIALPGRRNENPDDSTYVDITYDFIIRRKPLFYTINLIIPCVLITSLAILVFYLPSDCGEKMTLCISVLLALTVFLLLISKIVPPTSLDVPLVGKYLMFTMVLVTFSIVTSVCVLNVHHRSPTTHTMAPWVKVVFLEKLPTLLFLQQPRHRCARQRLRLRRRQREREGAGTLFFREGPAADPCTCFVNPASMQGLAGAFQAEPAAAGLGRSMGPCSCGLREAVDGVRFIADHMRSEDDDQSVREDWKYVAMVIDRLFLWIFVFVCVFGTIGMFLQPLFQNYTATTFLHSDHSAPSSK

C57BL/6J mice = experiment: 3-IC-induced hypothermia; format: in vivo, mouse
β2 null mutant mice = experiment: 3-IC-induced hypothermia in β2 null mutant and wild-type mice; format: in vivo, mouse; details: 0.2 mg/kg ip
Summary of the method: (§1)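 Null mutants were backcrossed onto C57BL/6J for at least 10 generations, genotyped from tail DNA, and compared with wild-type mice (β2-/- n = 5; β4-/- n = 5). Test compound was given at 0.2 mg/kg IP in 10 µl/g body weight. Rectal temperature was taken every 5 minutes with a peanut-oil-lubricated probe inserted 1.5 cm. Data are mean ± SEM, analysed by repeated-measures ANOVA (time × genotype).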

β4 null mutant mice = experiment: 3-IC-induced hypothermia in β4 null mutant and wild-type mice; format: in vivo, mouse; details: 0.2 mg/kg ip
Summary of the method: as §1

DBA/2J mice = experiment: Chronic intravenous 3-IC infusion and tolerance test; format: in vivo, mouse
α7* nAChR binding sites = format: in vivo, DBA/2J mice; details: for [125I]α-bungarotoxin binding: 3-IC 0.2 mg/kg/h iv 7 days; for [125I]α-bungarotoxin binding % change: 3-IC 0.2 mg/kg/h iv 7 days vs saline
[1] = inferior colliculus (externall)
[2] = superior colliculus (optic nerve)
[3] = superior colliculus (sup. gray)
[4] = supramammillary hypothalamic nucleus
[5] = ventrolateral geniculate nucleus

Sequence of α7-nAChR (P49582 23-502): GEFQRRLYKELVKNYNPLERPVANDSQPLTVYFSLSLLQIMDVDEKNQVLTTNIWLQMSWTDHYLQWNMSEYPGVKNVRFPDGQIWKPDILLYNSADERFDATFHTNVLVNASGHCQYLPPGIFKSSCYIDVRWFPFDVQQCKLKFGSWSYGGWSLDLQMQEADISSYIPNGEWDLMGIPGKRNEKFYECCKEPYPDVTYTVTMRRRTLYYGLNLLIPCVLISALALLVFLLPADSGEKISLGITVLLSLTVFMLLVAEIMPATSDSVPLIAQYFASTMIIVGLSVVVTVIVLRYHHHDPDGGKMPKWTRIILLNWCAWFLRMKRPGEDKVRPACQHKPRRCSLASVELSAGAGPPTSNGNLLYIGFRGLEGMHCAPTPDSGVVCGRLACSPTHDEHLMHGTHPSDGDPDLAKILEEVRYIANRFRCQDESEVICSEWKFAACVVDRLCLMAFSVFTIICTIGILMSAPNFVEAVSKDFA

Compound: O=c1c(I)ccc2n1C[C@@H]1CNC[C@H]2C1 [3-IC, 3-iodocytisine]
- Ki (α7-nAChR): 2.2 ± 1.2 nM
- Ki (β2*-nAChR): 0.128 ± 0.003 nM
- decrease of basal temperature (C57BL/6J mice; 0.2 mg/kg ip acute): 9.2 ± 1.13 °C
- maximal temperature decrease (C57BL/6J mice; 1 mg/kg ip): 13.3 ± 0.9 °C
- maximal 3-IC-induced hypothermia after saline pretreatment (C57BL/6J mice; hexamethonium experiment, 3-IC 0.2 mg/kg): 9.25 ± 0.76 °C
- ED50 for hypothermia (C57BL/6J mice; ip, maximal drop in temperature): 0.16 ± 0.03 mg/kg
- 3-IC-induced hypothermia after saline pretreatment (C57BL/6J mice; mecamylamine experiment, 3-IC 0.2 mg/kg ip): 9.25 ± 0.76 °C
- maximal 3-IC induced hypothermia (decrease of temperature) (β2 null mutant mice; β2+/+ mice): 9.8 ± 0.76 °C
- maximal 3-IC induced hypothermia (decrease of temperature) (β2 null mutant mice; β2-/- mice): 8.4 ± 1 °C
- maximal hypothermia (β4 null mutant mice; β4+/+ mice): 7.9 ± 0.3 °C
- maximal hypothermia (β4 null mutant mice; β4-/- mice): 2.9 ± 0.4 °C
- tolerance after chronic infusion (DBA/2J mice; 0.2 mg/kg/h iv 7 days): did not elicit tolerance
- decrease of body temperature during infusion (DBA/2J mice; after 24 hours of continuous intravenous infusion of 0.5 mg/kg/h): 13 ± 0.3 °C
- infusion doses that elicited tremors (DBA/2J mice; continuous intravenous infusion): higher than 0.2 mg/kg/h
- [125I]α-bungarotoxin binding (α7* nAChR binding sites; caudate putamen): 19.6 ± 2.3 fmol/mg
- [125I]α-bungarotoxin binding % change (α7* nAChR binding sites; caudate putamen): 65.8%
- [125I]α-bungarotoxin binding % change (α7* nAChR binding sites; caudate putamen, listed as 3-iodocytisine): 65.8 * %
- [125I]α-bungarotoxin binding (α7* nAChR binding sites; cingulate cortex): 6.3 ± 1.4 fmol/mg
- [125I]α-bungarotoxin binding % change (α7* nAChR binding sites; cingulate cortex): 11.7%
- [125I]α-bungarotoxin binding (α7* nAChR binding sites; dentate gyrus (granular layer)): 11.7 ± 1.2 fmol/mg
- [125I]α-bungarotoxin binding % change (α7* nAChR binding sites; dentate gyrus (granular layer)): 63.5%
- [125I]α-bungarotoxin binding (α7* nAChR binding sites; hippocampus (CA1-3)): 10.2 ± 0.8 fmol/mg
- [125I]α-bungarotoxin binding % change (α7* nAChR binding sites; hippocampus (CA1-3)): 77.5%
- [125I]α-bungarotoxin binding % change (α7* nAChR binding sites; hippocampus (CA1-3), listed as 3-iodocytisine): 77.5 ** %
- [125I]α-bungarotoxin binding (α7* nAChR binding sites; inferior colliculus (central)): 37.6 ± 4.2 fmol/mg
- [125I]α-bungarotoxin binding % change (α7* nAChR binding sites; inferior colliculus (central)): 21.7%
- [125I]α-bungarotoxin binding (α7* nAChR binding sites; inferior colliculus (dorsal)): 21.7 ± 3.7 fmol/mg
- [125I]α-bungarotoxin binding % change (α7* nAChR binding sites; inferior colliculus (dorsal)): 14.4%
- [125I]α-bungarotoxin binding (α7* nAChR binding sites; [1]): 23.5 ± 4.1 fmol/mg
- [125I]α-bungarotoxin binding % change (α7* nAChR binding sites; [1]): 33.1%
- [125I]α-bungarotoxin binding (α7* nAChR binding sites; interpeduncular nucleus): 23.5 ± 1.4 fmol/mg
- [125I]α-bungarotoxin binding % change (α7* nAChR binding sites; interpeduncular nucleus): 26.2 * %
- [125I]α-bungarotoxin binding (α7* nAChR binding sites; medial habenula): 11.6 ± 1.0 fmol/mg
- [125I]α-bungarotoxin binding % change (α7* nAChR binding sites; medial habenula): 26.4%
- [125I]α-bungarotoxin binding (α7* nAChR binding sites; nucleus accumbens): 6.8 ± 0.7 fmol/mg
- [125I]α-bungarotoxin binding % change (α7* nAChR binding sites; nucleus accumbens): 81.2%
- [125I]α-bungarotoxin binding % change (α7* nAChR binding sites; nucleus accumbens, listed as 3-iodocytisine): 81.2 ** %
- [125I]α-bungarotoxin binding (α7* nAChR binding sites; parietal cortex (layers 1-3)): 5.9 ± 0.3 fmol/mg
- [125I]α-bungarotoxin binding % change (α7* nAChR binding sites; parietal cortex (layers 1-3)): 79.3 ** %
- [125I]α-bungarotoxin binding (α7* nAChR binding sites; parietal cortex (layers 4-6)): 7.8 ± 0.4 fmol/mg
- [125I]α-bungarotoxin binding % change (α7* nAChR binding sites; parietal cortex (layers 4-6)): 74.4 ** %
- [125I]α-bungarotoxin binding (α7* nAChR binding sites; retrosplenial Cortex): 4.8 ± 0.4 fmol/mg
- [125I]α-bungarotoxin binding % change (α7* nAChR binding sites; retrosplenial Cortex): 21.2%
- [125I]α-bungarotoxin binding (α7* nAChR binding sites; subiculum): 7.1 ± 0.7 fmol/mg
- [125I]α-bungarotoxin binding % change (α7* nAChR binding sites; subiculum): 22.0%
- [125I]α-bungarotoxin binding (α7* nAChR binding sites; substantia nigra): 7.9 ± 0.9 fmol/mg
- [125I]α-bungarotoxin binding % change (α7* nAChR binding sites; substantia nigra): 29.5%
- [125I]α-bungarotoxin binding (α7* nAChR binding sites; [2]): 11.5 ± 0.5 fmol/mg
- [125I]α-bungarotoxin binding % change (α7* nAChR binding sites; [2]): 44.2 ** %
- [125I]α-bungarotoxin binding (α7* nAChR binding sites; [3]): 23.1 ± 0.8 fmol/mg
- [125I]α-bungarotoxin binding % change (α7* nAChR binding sites; [3]): 34.7 ** %
- [125I]α-bungarotoxin binding (α7* nAChR binding sites; [4]): 12.1 ± 1.2 fmol/mg
- [125I]α-bungarotoxin binding % change (α7* nAChR binding sites; [4]): 24.4%
- [125I]α-bungarotoxin binding (α7* nAChR binding sites; ventral tegmental area): 5.2 ± 0.4 fmol/mg
- [125I]α-bungarotoxin binding % change (α7* nAChR binding sites; ventral tegmental area): 40.5%
- [125I]α-bungarotoxin binding % change (α7* nAChR binding sites; ventral tegmental area, listed as 3-iodocytisine): 40.5 * %
- [125I]α-bungarotoxin binding (α7* nAChR binding sites; [5]): 18.1 ± 1.2 fmol/mg
- [125I]α-bungarotoxin binding % change (α7* nAChR binding sites; [5]): 30.2 * %
- [125I]α-bungarotoxin binding (α7* nAChR binding sites; zona incerta): 11.1 ± 1.0 fmol/mg
